What all share (type): functional
Assay [1] deals with Mycobacterium kansasii. Briefly: In vitro inhibition of Mycobacterium Kansasi (My 6 509/96) growth after 14 days culture. The following applies: 336 h.
For assay [2], the system named is Mycobacterium tuberculosis. As to the kind of experiment: In vitro minimum inhibitory concentration the compound for anti-mycobacterial activity was determined against Mycobacterium tuberculosis (My 331/88) by micromethod after 21 days of incubation. The following applies: 504 h. The gist of the method: (§1)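 Micromethod broth MIC. Compounds tested at 500, 250, 125, 32, 16, 8, 4 and 2, plus one intermediate level between 125 and 32. Plates incubated at 37 C and read at 7, 14 and 21 days. MIC is the lowest concentration at which growth of the mycobacteria was inhibited. MIC could not be set where solubility in the test medium was limited.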

Assay [3] relates to Mycobacterium kansasii. As to the kind of experiment: In vitro inhibition of Mycobacterium Kansasi (My 235/80) growth after 7 days culture. Conditions: 168 h.
Assay [4] deals with Mycobacterium kansasii. Briefly: In vitro inhibition of Mycobacterium Kansasi (My 6 509/96) growth after 21 days culture. The following applies: 504 h.
Assay [5] deals with Mycobacterium avium. As to the kind of experiment: In vitro inhibition of Mycobacterium Avium (My 330/88) growth after 21 days culture. The following applies: 504 h. Summed up:
as §1

The next assay concerns HeLa. As to the kind of experiment: The compound was tested for cytotoxicity against HeLa cells. The following applies: Homo sapiens.
The test system of assay [6] is Mycobacterium avium. Briefly: In vitro inhibition of Mycobacterium Avium growth after 14 days culture. Conditions: 336 h. Summed up:
as §1

Assay [7] concerns Mycobacterium kansasii. As to the kind of experiment: In vitro inhibition of Mycobacterium Kansasi (My 235/80) growth after 14 days culture. Conditions: 336 h.
A short description of assay [8]: Ratio of cytotoxicity to minimum inhibitory concentration of Mycobacterium tuberculosis My 331/88 was evaluated.
The test system of assay [9] is Mycobacterium kansasii. As to the kind of experiment: In vitro inhibition of Mycobacterium Kansasi (My 235/80) growth after 21 days culture. The following applies: 504 h.
For assay [10], the system named is Mycobacterium kansasii. Briefly: In vitro minimum inhibitory concentration of the compound for anti-mycobacterial activity was determined against Mycobacterium kansasii (My 6 509/96) by micromethod after 7 days of incubation. The following applies: 168 h.
The test system of assay [11] is Mycobacterium kansasii. As to the kind of experiment: In vitro minimum inhibitory concentration the compound for anti-mycobacterial activity was determined against Mycobacterium kansasii (My 6 509/96) by micromethod after 21 days of incubation. The following applies: 504 h.
Assay [12] deals with Mycobacterium avium. Briefly: In vitro minimum inhibitory concentration the compound for anti-mycobacterial activity was determined against Mycobacterium avium (My 330/88) by micromethod after 14 days of incubation. Conditions: 336 h. Summed up:
as §1

Assay [13] relates to Mycobacterium tuberculosis. Briefly: In vitro inhibition of Mycobacterium Tuberculosis (My 331/88) growth after 14 days culture. The following applies: 336 h. The gist of the method: as §1
Assay [14] relates to Mycobacterium tuberculosis. As to the kind of experiment: In vitro inhibition of Mycobacterium Tuberculosis (My 331/88) growth after 21 days culture. Conditions: 504 h. Summed up:
as §1

Assay [15] concerns Mycobacterium kansasii. Briefly: In vitro minimum inhibitory concentration the compound for anti-mycobacterial activity was determined against Mycobacterium kansasii (My 6 509/96) by micromethod after 14 days of incubation. The following applies: 336 h.
Assay [16] concerns Mycobacterium avium. Briefly: In vitro minimum inhibitory concentration the compound for anti-mycobacterial activity was determined against Mycobacterium avium (My 330/88) by micromethod after 21 days of incubation. Conditions: 504 h. The gist of the method:
as §1

The subject of assay [17] is Mycobacterium kansasii. Briefly: In vitro minimum inhibitory concentration the compound for anti-mycobacterial activity was determined against Mycobacterium kansasii (My 235/80) by micromethod after 21 days of incubation. Conditions: 504 h.
Assay [18] relates to Mycobacterium kansasii. Briefly: In vitro minimum inhibitory concentration the compound for anti-mycobacterial activity was determined against Mycobacterium kansasii (My 6 509/96) by micromethod after 7 days of incubation. Conditions: 168 h.
In assay [19] the test system is Mycobacterium kansasii. As to the kind of experiment: In vitro minimum inhibitory concentration the compound for anti-mycobacterial activity was determined against Mycobacterium kansasii (My 235/80) by micromethod after 14 days of incubation. The following applies: 336 h.

Converted amounts (≈) assume the structure as drawn.

Consider `NC(=S)c1cccc(CSc2nc3ccccc3s2)c1`, for which the MIC was 16 µM (≈ 5.06 µg/mL) in the assay with Mycobacterium kansasii [1]; 16 µM (≈ 5.06 µg/mL) in [2]; 8 µM (≈ 2.53 µg/mL) against Mycobacterium kansasii [3]; 16 µM (≈ 5.06 µg/mL) with Mycobacterium kansasii [4]; 62 µM (≈ 19.6 µg/mL) against Mycobacterium avium [5]; 32 µM (≈ 10.1 µg/mL) against Mycobacterium avium [6]. The MIC was found to be 16 µM (≈ 5.06 µg/mL) with Mycobacterium kansasii [7], 16 µM (≈ 5.06 µg/mL) in the assay on Mycobacterium kansasii [9] and 8 µM (≈ 2.53 µg/mL) against Mycobacterium kansasii [10]. Further, the CC50 in the assay on HeLa turned out to be 36.7 µM. Besides, the Safety index in [8] amounted to 4.6.

As to `NC(=S)c1cccc(CSc2nc3ccccc3o2)c1`, the MIC with Mycobacterium kansasii [11] came out at 32 µM (≈ 9.61 µg/mL); against Mycobacterium avium [12], 62 µM (≈ 18.6 µg/mL); in assay [13] it was 8 µM (≈ 2.4 µg/mL); against Mycobacterium kansasii [3] it was 8 µM (≈ 2.4 µg/mL); in assay [14], 16 µM (≈ 4.81 µg/mL); in the assay with Mycobacterium kansasii [15] it was 32 µM (≈ 9.61 µg/mL). Further, the minimum inhibitory concentration (MIC) against Mycobacterium avium [16] amounted to 62 µM (≈ 18.6 µg/mL); in the assay on Mycobacterium kansasii [17], 32 µM (≈ 9.61 µg/mL); in the assay on Mycobacterium kansasii [18], 8 µM (≈ 2.4 µg/mL); with Mycobacterium kansasii [19], 32 µM (≈ 9.61 µg/mL). Also, the 50% cytotoxic concentration (CC50) with HeLa came out at 71.9 µM. Further, the Safety index in assay [8] is 9.

Take `c1ccc(CSc2nc3ccccc3s2)cc1`: the MIC came out at 250 µM (≈ 64.3 µg/mL) with Mycobacterium kansasii [11]; 32 µM (≈ 8.24 µg/mL) in the assay with Mycobacterium avium [12]; 250 µM (≈ 64.3 µg/mL) in [13]; 62 µM (≈ 16 µg/mL) in the assay with Mycobacterium kansasii [3]; 500 µM (≈ 129 µg/mL) in assay [14]; 125 µM (≈ 32.2 µg/mL) with Mycobacterium kansasii [15]. The MIC with Mycobacterium avium [16] was 62 µM (≈ 16 µg/mL); against Mycobacterium kansasii [17], > 500 µM; against Mycobacterium kansasii [18] it was 62 µM (≈ 16 µg/mL); in the assay on Mycobacterium kansasii [19] it was 500 µM (≈ 129 µg/mL).

For `Sc1nc2ccccc2s1` [2-MERCAPTOBENZOTHIAZOLE], the MIC against Mycobacterium kansasii [11] is > 62 µM; in the assay with Mycobacterium avium [12] it was > 62 µM; in [13], 62 µM (≈ 10.4 µg/mL); in the assay on Mycobacterium kansasii [3] it was 62 µM (≈ 10.4 µg/mL); in [14], 62 µM (≈ 10.4 µg/mL); in the assay with Mycobacterium kansasii [15], > 62 µM. Besides, the minimum inhibitory concentration (MIC) with Mycobacterium avium [16] is > 62 µM; with Mycobacterium kansasii [17], > 125 µM; in the assay on Mycobacterium kansasii [18], 62 µM (≈ 10.4 µg/mL); against Mycobacterium kansasii [19], 125 µM (≈ 20.9 µg/mL).

The values above are taken from ChEMBL document CHEMBL1134964, “Heterocyclic benzazole derivatives with antimycobacterial in vitro activity” (2002).
